Assay results: article PMC9078949 (RSC Advances, 2018)
Where “and” joins values, the source holds several entries; their conditions need not be identical. Equal values may be shown once.

How the values were obtained:
CXCR2 = molecular target: T1, CXCR2 (Homo sapiens, UniProt P25025); experiment: CXCR2 antagonistic activity assay; type: cell-based
T1 sequence (P25025 1-360): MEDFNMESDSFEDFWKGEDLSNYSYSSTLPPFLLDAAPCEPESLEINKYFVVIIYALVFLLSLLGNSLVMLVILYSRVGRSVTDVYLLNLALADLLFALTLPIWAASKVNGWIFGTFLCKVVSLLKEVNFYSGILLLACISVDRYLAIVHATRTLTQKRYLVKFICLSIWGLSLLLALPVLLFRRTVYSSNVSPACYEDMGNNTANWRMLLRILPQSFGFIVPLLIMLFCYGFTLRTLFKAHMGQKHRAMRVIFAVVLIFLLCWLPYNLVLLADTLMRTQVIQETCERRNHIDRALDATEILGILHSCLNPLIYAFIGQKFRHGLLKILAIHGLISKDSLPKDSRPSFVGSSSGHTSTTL
Outline: (§1)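 HEK293 cells stably co-expressing Gα16 with either CXCR1 or CXCR2 were seeded and grown for 24 h. They were loaded with 2 μmol L−1 Fluo-4 AM in HBSS (pH 7.4, with BSA and 250 μmol L−1 sulfinpyrazone) for 45 min at 37 °C, and excess dye was removed. Test compound was added for 10 min at room temperature before IL-8 injection. Calcium signal was read at ex 485/em 525 nm. IC50 came from nonlinear regression of log concentration–response curves; each experiment was run ≥3 times.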

CXCR1 = molecular target: T2, CXCR1 (Homo sapiens, UniProt P25024); experiment: CXCR1 antagonistic activity assay; type: cell-based
T2 sequence (P25024 1-350): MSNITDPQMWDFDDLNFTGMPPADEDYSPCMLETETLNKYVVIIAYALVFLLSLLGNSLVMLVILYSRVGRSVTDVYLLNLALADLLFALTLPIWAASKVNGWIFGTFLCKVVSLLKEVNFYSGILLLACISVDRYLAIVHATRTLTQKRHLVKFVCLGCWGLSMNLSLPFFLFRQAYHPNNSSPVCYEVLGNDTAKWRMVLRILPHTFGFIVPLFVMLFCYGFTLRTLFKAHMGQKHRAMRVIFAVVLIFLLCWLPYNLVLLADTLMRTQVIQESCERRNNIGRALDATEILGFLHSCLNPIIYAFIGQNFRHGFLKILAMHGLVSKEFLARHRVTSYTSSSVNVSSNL
Outline: as §1

[1] = Liver microsome stability assay, human; type: in vitro ADME; details: @45 min, 37 °C, NADPH
Outline: (§2)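 Rat or human liver microsomes (1 mg mL−1) were mixed with NADPH (from a 50 mM stock) and pre-warmed for 5 min at 37 °C. Reactions were started with test article from a 100 μg mL−1 stock and kept at 37 °C. Samples at 0, 15 and 45 min were quenched in methanol containing 1 μg mL−1 internal standard, then centrifuged and analysed by LC/MS. Disappearance was derived from the analyte/internal standard peak-area ratio.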

CFPAC1 cells [2] = experiment: Cell migration assay; type: cell-based; details: 10 μM, 24 h, 3 visual fields, control group 1221 ± 57 cells
[3] = Liver microsome stability assay, rat; type: in vitro ADME; details: @45 min, 37 °C, NADPH
Outline: as §2

CFPAC1 cells [4] = experiment: Wound healing assay; type: cell-based; details: Homo sapiens, CFPAC-1, 48 h, read-out: migration inhibitory rate
Outline: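 CFPAC1 cells were seeded at 5 × 10^5 per well in 6-well plates and grown to 90% confluence. The monolayer was scratched with a sterile pipette tip and rinsed three times with PBS. Cells were then exposed to 1‰ DMSO or 10 μM test compound. Wounds were photographed at 0, 24 and 48 h. Inhibition (%) = [1 − (0 h area − 24 h or 48 h area)/0 h area] × 100.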

[5] = Plasma stability assay, rat plasma; type: in vitro ADME; details: @45 min, 37 °C
Outline: (§3)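 Rat or human plasma was spiked with test article from a 100 μg mL−1 stock and incubated at 37 °C with gentle agitation. Aliquots taken at 0, 15 and 45 min were quenched in methanol containing 1 μg mL−1 internal standard, then centrifuged and analysed by LC/MS. Percent remaining relative to 0 min was based on the analyte/internal standard peak-area ratio.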

[6] = Plasma stability assay, human plasma; type: in vitro ADME; details: @45 min, 37 °C
Outline: as §3

CFPAC1 cells [7] = experiment: Anti-proliferation assay; type: cell-based; details: 6.25, 12.5, 25, 50 and 100 μM; 72 h; MTT
Outline: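 CFPAC1 pancreatic cancer cells were seeded at 4000 cells per well and left to adhere for 24 h. They were then exposed for 72 h to medium alone or to test compound at 6.25, 12.5, 25, 50 or 100 μM. Viability was read by MTT. Growth inhibition (%) = [1 − (A/B)] × 100, where A is treated and B is untreated absorbance.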

SGF stability assay = type: in vitro ADME; details: @45 min, 37 °C, pH about 1.2
Outline: (§4)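 Two media were used. SIF: pancreatin 0.68 g per 100 mL of 50 mM potassium phosphate, pH 7.4. SGF: pepsin 3.2 g per 1000 mL of water with 2.0 g NaCl and 7.0 mL concentrated HCl, pH about 1.2. Test article was added from a 100 μg mL−1 stock and incubated at 37 °C with gentle agitation. Samples at 0, 15 and 45 min were quenched in methanol with 1 μg mL−1 internal standard and analysed by LC/MS. Percent remaining relative to 0 min used the peak-area ratio.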

[8] = Oral pharmacokinetic study in rats; type: in vivo; details: SD, rat, plasma, 10 mg/kg
Outline: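 SD rats received test compound at 10 mg kg−1 by oral gavage in 2% DMSO + 98% (0.5% MC). Venous blood was sampled at 0, 0.25, 0.5, 1, 2, 4, 6, 8 and 24 h. Plasma was separated by centrifugation, stored at −20 °C and assayed by LC/MS. Cmax, Tmax, t1/2 and AUC were then calculated.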

SIF stability assay = type: in vitro ADME; details: @45 min, 37 °C, pH 7.4
Outline: as §4

IC50 (CXCR2) [µM]	IC50 (CXCR1) [µM]	Ratio = CXCR1 IC50/CXCR2 IC50 (selectivity for CXCR2 over CXCR1) (CXCR2)	Compound	other results
0.092	6.5	70.7	CC(C)[S+]([O-])c1c(Cl)ccc(Nc2c(NC3C[C@@H]4CC[C@H]3C4)c(=O)c2=O)c1O (stereo partly drawn) [2d, 3-(((1S,4R)-Bicyclo[2.2.1]heptan-2-yl)amino)-4-((4-chloro-2-hydroxy-3-(isopropylsulfinyl)phenyl)amino)cyclobut-3-ene-1,2-dione]	
3.8	86.1	22.7	Cc1ccc(Nc2c(NC3C[C@@H]4CC[C@H]3C4)c(=O)c2=O)c(O)c1 (stereo partly drawn) [2a, 3-(((1S,4R)-Bicyclo[2.2.1]heptan-2-yl)amino)-4-((2-hydroxy-4-methylphenyl)amino)cyclobut-3-ene-1,2-dione]	
0.12	12.4	103.3	CC(C)S(=O)(=O)c1c(Cl)ccc(Nc2c(NC3C[C@@H]4CC[C@H]3C4)c(=O)c2=O)c1O (stereo partly drawn) [2c, 3-(((1S,4R)-Bicyclo[2.2.1]heptan-2-yl)amino)-4-((4-chloro-2-hydroxy-3-(isopropylsulfonyl)phenyl)amino)cyclobut-3-ene-1,2-dione]	
0.45	42.7	94.9	N#Cc1ccc(Nc2c(NC3C[C@@H]4CC[C@H]3C4)c(=O)c2=O)c(O)c1 (stereo partly drawn) [2b, 4-((2-(((1S,4R)-Bicyclo[2.2.1]heptan-2-yl)amino)-3,4-dioxocyclobut-1-en-1-yl)amino)-3-hydroxybenzonitrile]	
0.42	5.6	13.3	CC(C)(C)OC(=O)N1CCN(C(=O)c2cccc(Nc3c(NC4C[C@@H]5CC[C@H]4C5)c(=O)c3=O)c2O)CC1 (stereo partly drawn) [2g, Tert-butyl 4-(3-((2-(((1S,4R)-bicyclo[2.2.1]heptan-2-yl)amino)-3,4-dioxocyclobut-1-en-1-yl)amino)-2-hydroxybenzoyl)piperazine-1-carboxylate]	
0.59	10.3	17.5	O=C(c1cccc(Nc2c(NC3C[C@@H]4CC[C@H]3C4)c(=O)c2=O)c1O)N1CCCCC1 (stereo partly drawn) [2f, 3-(((1S,4R)-Bicyclo[2.2.1]heptan-2-yl)amino)-4-((2-hydroxy-3-(piperidine-1-carbonyl)phenyl)amino)cyclobut-3-ene-1,2-dione]	
0.53	> 100	>188.7	Cl.O=C(c1cccc(Nc2c(NC3C[C@@H]4CC[C@H]3C4)c(=O)c2=O)c1O)N1CCNCC1 (stereo partly drawn) [2h, 3-(((1S,4R)-Bicyclo[2.2.1]heptan-2-yl)amino)-4-((2-hydroxy-3-(piperazine-1-carbonyl)phenyl)amino)cyclobut-3-ene-1,2-dione hydrochloride]	

The remaining lines, values behind:

Compound	IC50 (CXCR2) [µM]	IC50 (CXCR1) [µM]	Ratio = CXCR1 IC50/CXCR2 IC50 (selectivity for CXCR2 over CXCR1) (CXCR2)	other results
CN(C)C(=O)c1cccc(Nc2c(NC3C[C@H]4CC[C@@H](C3)N4C(=O)OC(C)(C)C)c(=O)c2=O)c1O (stereo partly drawn) [1b, Tert-butyl (1R,5S)-3-((2-((3-(dimethylcarbamoyl)-2-hydroxyphenyl)amino)-3,4-dioxocyclobut-1-en-1-yl)amino)-8-azabicyclo[3.2.1]octane-8-carboxylate]	> 100	> 100		
CN(C)C(=O)c1cccc(Nc2c(NC3C[C@H]4CC[C@]3(C)C4(C)C)c(=O)c2=O)c1O (stereo partly drawn) [1c, 3-((3,4-Dioxo-2-(((1R,4R)-1,7,7-trimethylbicyclo[2.2.1]heptan-2-yl)amino)cyclobut-1-en-1-yl)amino)-2-hydroxy-N,N-dimethylbenzamide]	5.5	35.6	6.5	
O=C(c1cccc(Nc2c(NC3C[C@@H]4CC[C@H]3C4)c(=O)c2=O)c1O)N1CCCC1 (stereo partly drawn) [2e, 3-(((1S,4R)-Bicyclo[2.2.1]heptan-2-yl)amino)-4-((2-hydroxy-3-(pyrrolidine-1-carbonyl)phenyl)amino)cyclobut-3-ene-1,2-dione]			60.4	Remaining percentage, liver microsome stability, human [1]: 27% and 27.4 ± 4.3%; number of cells traversed into the lower chamber of the Transwell (CFPAC1 cells [2]): 727 ± 50 cells; Remaining percentage, liver microsome stability, rat [3]: 84% and 84.2 ± 3.4%; inhibition at 10 µM (CFPAC1 cells [4]): 20.2%; Remaining percentage, plasma stability, rat [5]: >99%; Remaining percentage, plasma stability, human [6]: >99%; inhibitory effect on the CFPAC1 cell line (survival rate) (CFPAC1 cells [7]): no inhibitory effect; Remaining percentage, SGF (SGF stability assay): >99%; AUC(0-inf) [8]: 8940 ± 3460 ng·h/mL; AUC(0-t) [8]: 8820 ± 3560 ng·h/mL; Cmax [8]: 2860 ± 94 ng/mL; MRT [8]: 3.43 ± 0.73 h; Tmax [8]: 0.33 ± 0.14 h; half-life [8]: 2.58 ± 0.74 h; k el [8]: 7.92e-05 s⁻¹; Remaining percentage, SIF (SIF stability assay): 92.2 ± 2.0%
CN(C)C(=O)c1cccc(Nc2c(NCC3C[C@H]4CC[C@@H]3C4)c(=O)c2=O)c1O (stereo partly drawn) [1f, 3-((2-((((1R,4S)-Bicyclo[2.2.1]heptan-2-yl)methyl)amino)-3,4-dioxocyclobut-1-en-1-yl)amino)-2-hydroxy-N,N-dimethylbenzamide]	23.6	48.8	2.1	
CN(C)C(=O)c1cccc(Nc2c(NC3C[C@H]4C[C@@H]3C3CCC[C@@H]34)c(=O)c2=O)c1O (stereo partly drawn) [1d, 2-Hydroxy-N,N-dimethyl-3-((2-(((4R,7R,7aR)-octahydro-1H-4,7-methanoinden-5-yl)amino)-3,4-dioxocyclobut-1-en-1-yl)amino)benzamide]	1	6.7	6.7	
CN(C)C(=O)c1cccc(Nc2c(NC3C[C@@H]4CC[C@H]3C4)c(=O)c2=O)c1O (stereo partly drawn) [1a, 3-((2-(((1S,4R)-Bicyclo[2.2.1]heptan-2-yl)amino)-3,4-dioxocyclobut-1-en-1-yl)amino)-2-hydroxy-N,N-dimethylbenzamide]	0.062	7	113	
CN(C)C(=O)c1cccc(Nc2c(NCC3C[C@H]4C=C[C@@H]3C4)c(=O)c2=O)c1O (stereo partly drawn) [1e, 3-((2-((((1S,4S)-Bicyclo[2.2.1]hept-5-en-2-yl)methyl)amino)-3,4-dioxocyclobut-1-en-1-yl)amino)-2-hydroxy-N,N-dimethylbenzamide]	2.6	30.8	11.8	
